# From ChEMBL document CHEMBL1275524, “Activities of antifungal agents against yeasts and filamentous fungi: assessment according to the methodology of the European Committee on Antimicrobial Susceptibility Testing” (2008)
# Experiments:
# Candida albicans [1] = test: Antifungal activity against Candida albicans; assay type: functional
# Outline: (§1)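 Broth microdilution in flat-bottom plates in RPMI 1640 with 2% glucose; inoculum 0.5 × 105 to 2.5 × 10^5 CFU/ml. MICs were read spectrophotometrically at 24 h. AMB endpoint: ≥90% growth reduction vs drug-free control well. Azole and CPF endpoint: 50% reduction in optical density. MFC was taken as the lowest concentration giving 99% killing.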
# Nakaseomyces glabratus [2] = test: Antifungal activity against Candida glabrata; assay type: functional; outline: as §1
# Candida parapsilosis [3] = test: Antifungal activity against Candida parapsilosis; assay type: functional; details: Lodderomyces parapsilosis; outline: as §1
# Pichia kudriavzevii [4] = test: Antifungal activity against Candida krusei; assay type: functional
# Outline: (§2)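 EUCAST broth microdilution for yeasts in flat-bottom plates, RPMI 1640 with 2% glucose, inoculum 0.5 × 105 to 2.5 × 10^5 CFU/ml. […] MFC is the lowest concentration giving 99% killing.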
# Clavispora lusitaniae [5] = test: Antifungal activity against Candida lusitaniae; assay type: functional; outline: as §1
# Candida tropicalis [6] = test: Antifungal activity against Candida tropicalis; assay type: functional; outline: as §1
# [7] = test system: Meyerozyma guilliermondii; test: Antifungal activity against Candida guilliermondii; assay type: functional; outline: as §1
# Saccharomyces cerevisiae [8] = test: Antifungal activity against Saccharomyces cerevisiae; assay type: functional
# Outline: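 Broth microdilution following EUCAST for fermentative yeasts, in flat-bottom plates with RPMI 1640 plus 2% glucose. Inoculum was 0.5 × 10^5 to 2.5 × 10^5 CFU/ml. End points were read spectrophotometrically at 24 h: ≥90% growth reduction versus a drug-free control for amphotericin B, and 50% OD reduction for azoles and caspofungin. MFC was the lowest concentration giving 99% killing.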
# [9] = Antifungal activity against Cryptococcus neoformans var. neoformans; assay type: functional; details: Cryptococcus deneoformans
# Outline: (§3)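 EUCAST yeast microdilution, modified for nonfermentative yeasts: plates were sealed and agitated at 350 rpm and 30°C for 48 h.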
# Cryptococcus gattii [10] = test: Antifungal activity against Cryptococcus neoformans var. gattii; assay type: functional, Cryptococcus bacillisporus; outline: as §3
# Trichosporon inkin [11] = test: Antifungal activity against Trichosporon inkin; assay type: functional
# Outline: (§4)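 Nonfermentative yeasts were tested by the EUCAST microdilution recommendations with one change: plates were sealed and agitated at 350 rpm and 30°C for 48 h.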
# Trichosporon asahii [12] = test: Antifungal activity against Trichosporon asahii; assay type: functional; outline: as §4
# Geotrichum candidum [13] = test: Antifungal activity against Geotrichum candidum; assay type: functional
# Aspergillus fumigatus [14] = test: Antifungal activity against Aspergillus fumigatus; assay type: functional
# Aspergillus terreus [15] = test: Antifungal activity against Aspergillus terreus; assay type: functional
# Aspergillus flavus [16] = test: Antifungal activity against Aspergillus flavus; assay type: functional
# Aspergillus niger [17] = test: Antifungal activity against Aspergillus niger; assay type: functional
# Rhizomucor [18] = test: Antifungal activity against Rhizomucor species; assay type: functional
# Lichtheimia corymbifera [19] = test: Antifungal activity against Absidia corymbifera; assay type: functional
# Absidia [20] = test: Antifungal activity against Absidia species; assay type: functional
# [21] = Antifungal activity against Rhizopus microsporus var. oligosporus; assay type: functional
# Outline: (§5)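 Broth microdilution following the EUCAST reference procedure for spore-forming moulds, in flat-bottom plates with RPMI 1640 plus 2% glucose. Inoculum was 2 × 10^5 to 5 × 10^5 CFU/ml. MICs were read visually at 24 and 48 h as 100% growth reduction versus a drug-free control for polyenes and azoles. MEC was used for caspofungin. Tests were run in duplicate and repeated twice.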
# Rhizopus arrhizus [22] = test: Antifungal activity against Rhizopus oryzae; assay type: functional; outline: as §5
# Rhizopus [23] = test: Antifungal activity against Rhizopus species; assay type: functional; outline: as §5
# Mucor hiemalis [24] = test: Antifungal activity against Mucor hiemalis; assay type: functional
# Mucor [25] = test: Antifungal activity against Mucor species; assay type: functional
# Cunninghamella [26] = test: Antifungal activity against Cunninghamella species; assay type: functional
# Lomentospora prolificans = test: Antifungal activity against Scedosporium prolificans; assay type: functional; outline: as §5
# Scedosporium apiospermum [27] = test: Antifungal activity against Scedosporium apiospermum; assay type: functional; outline: as §5
# Talaromyces marneffei [28] = test: Antifungal activity against Penicillium marneffei; assay type: functional
# Penicillium sp. [29] = test: Antifungal activity against Penicillium species; assay type: functional
# Fusarium solani [30] = test: Antifungal activity against Fusarium solani; assay type: functional
# Fusarium oxysporum [31] = test: Antifungal activity against Fusarium oxysporum; assay type: functional
# Sporothrix schenckii [32] = test: Antifungal activity against Sporothrix schenckii; assay type: functional; outline: as §5
# Curvularia lunata [33] = test: Antifungal activity against Curvularia lunata; assay type: functional
# Curvularia australiensis [34] = test: Antifungal activity against Bipolaris australiensis; assay type: functional
# Outline: (§6)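 Dematiaceous fungi were tested by the EUCAST spore-forming mold reference procedure: flat-bottom microdilution plates, RPMI 1640 plus 2% glucose, inoculum 2 × 105 to 5 × 10^5 CFU/ml. Endpoints were read visually at 24 and 48 h. Polyenes and azoles: 100% growth reduction vs drug-free control. CPF: minimum effective concentration. Run in duplicate and repeated twice.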
# [35] = Antifungal activity against Rhinocladiella aquaspersa; assay type: functional; outline: as §6
# Candida albicans [36] = test: Antifungal activity against Candida albicans by EUCAST method; assay type: functional; outline: as §1
# Nakaseomyces glabratus [37] = test: Antifungal activity against Candida glabrata by EUCAST method; assay type: functional; outline: as §1
# Candida parapsilosis [38] = test: Antifungal activity against Candida parapsilosis by EUCAST method; assay type: functional; details: Lodderomyces parapsilosis; outline: as §1
# Pichia kudriavzevii [39] = test: Antifungal activity against Candida krusei by EUCAST method; assay type: functional; outline: as §1
# Clavispora lusitaniae [40] = test: Antifungal activity against Candida lusitaniae by EUCAST method; assay type: functional; outline: as §1
# Candida tropicalis [41] = test: Antifungal activity against Candida tropicalis by EUCAST method; assay type: functional; outline: as §1
# [42] = test system: Meyerozyma guilliermondii; test: Antifungal activity against Candida guilliermondii by EUCAST method; assay type: functional; outline: as §1
# Saccharomyces cerevisiae [43] = test: Antifungal activity against Saccharomyces cerevisiae by EUCAST method; assay type: functional; outline: as §2
# [44] = Antifungal activity against Cryptococcus neoformans var. neoformans by EUCAST method; assay type: functional; details: Cryptococcus deneoformans; outline: as §3
# Cryptococcus gattii [45] = test: Antifungal activity against Cryptococcus neoformans var. gattii by EUCAST method; assay type: functional, Cryptococcus bacillisporus; outline: as §3
# Trichosporon inkin [46] = test: Antifungal activity against Trichosporon inkin by EUCAST method; assay type: functional; outline: as §4
# Trichosporon asahii [47] = test: Antifungal activity against Trichosporon asahii by EUCAST method; assay type: functional; outline: as §4
# Geotrichum candidum [48] = test: Antifungal activity against Geotrichum candidum by EUCAST method; assay type: functional
# Aspergillus fumigatus [49] = test: Antifungal activity against Aspergillus fumigatus by EUCAST method; assay type: functional
# Aspergillus terreus [50] = test: Antifungal activity against Aspergillus terreus by EUCAST method; assay type: functional
# Aspergillus flavus [51] = test: Antifungal activity against Aspergillus flavus by EUCAST method; assay type: functional
# Aspergillus niger [52] = test: Antifungal activity against Aspergillus niger by EUCAST method; assay type: functional
# Rhizomucor [53] = test: Antifungal activity against Rhizomucor species by EUCAST method; assay type: functional; outline: as §5
# Lichtheimia corymbifera [54] = test: Antifungal activity against Absidia corymbifera by EUCAST method; assay type: functional
# Absidia [55] = test: Antifungal activity against Absidia species by EUCAST method; assay type: functional
# [56] = Antifungal activity against Rhizopus microsporus var. oligosporus by EUCAST method; assay type: functional; outline: as §5
# Rhizopus arrhizus [57] = test: Antifungal activity against Rhizopus oryzae by EUCAST method; assay type: functional; outline: as §5
# Rhizopus [58] = test: Antifungal activity against Rhizopus species by EUCAST method; assay type: functional; outline: as §5
# Mucor hiemalis [59] = test: Antifungal activity against Mucor hiemalis by EUCAST method; assay type: functional
# Mucor [60] = test: Antifungal activity against Mucor species by EUCAST method; assay type: functional
# Cunninghamella [61] = test: Antifungal activity against Cunninghamella species by EUCAST method; assay type: functional
# Scedosporium apiospermum [62] = test: Antifungal activity against Scedosporium apiospermum by EUCAST method; assay type: functional; outline: as §5
# Talaromyces marneffei [63] = test: Antifungal activity against Penicillium marneffei by EUCAST method; assay type: functional
# Penicillium sp. [64] = test: Antifungal activity against Penicillium species by EUCAST method; assay type: functional
# Fusarium solani [65] = test: Antifungal activity against Fusarium solani by EUCAST method; assay type: functional
# Fusarium oxysporum [66] = test: Antifungal activity against Fusarium oxysporum by EUCAST method; assay type: functional
# Sporothrix schenckii [67] = test: Antifungal activity against Sporothrix schenckii by EUCAST method; assay type: functional; outline: as §5
# Curvularia lunata [68] = test: Antifungal activity against Curvularia lunata by EUCAST method; assay type: functional; outline: as §6
# Curvularia australiensis [69] = test: Antifungal activity against Bipolaris australiensis by EUCAST method; assay type: functional; outline: as §6
# [70] = Antifungal activity against Rhinocladiella aquaspersa by EUCAST method; assay type: functional; outline: as §6
structure (smiles),measurement,setting,value
CC[C@@H]([C@H](C)O)n1ncn(-c2ccc(N3CCN(c4ccc(OC[C@@H]5CO[C@@](Cn6cncn6)(c6ccc(F)cc6F)C5)cc4)CC3)cc2)c1=O [POSACONAZOLE],MFC,Candida albicans [1],0.12 µg/mL
same,MFC,Nakaseomyces glabratus [2],> 4 µg/mL
same,MFC,Candida parapsilosis [3],0.06 µg/mL
same,MFC,Pichia kudriavzevii [4],0.5 µg/mL
same,MFC,Clavispora lusitaniae [5],0.06 µg/mL
same,MFC,Candida tropicalis [6],> 0.12 µg/mL
same,MFC,[7],0.25 µg/mL
same,MFC,Saccharomyces cerevisiae [8],> 4 µg/mL
same,MFC,[9],0.125 µg/mL
same,MFC,Cryptococcus gattii [10],0.125 µg/mL
same,MFC,Trichosporon inkin [11],0.5 µg/mL
same,MFC,Trichosporon asahii [12],> 8 µg/mL
same,MFC,Geotrichum candidum [13],> 8 µg/mL
same,MFC,Aspergillus fumigatus [14],0.5 µg/mL
same,MFC,Aspergillus terreus [15],0.5 µg/mL
same,MFC,Aspergillus flavus [16],0.5 µg/mL
same,MFC,Aspergillus niger [17],1 µg/mL
same,MFC,Rhizomucor [18],> 2 µg/mL
same,MFC,Lichtheimia corymbifera [19],2 µg/mL
same,MFC,Absidia [20],0.5 µg/mL
same,MFC,[21],> 8 µg/mL
same,MFC,Rhizopus arrhizus [22],2 µg/mL
same,MFC,Rhizopus [23],> 2 µg/mL
same,MFC,Mucor hiemalis [24],2 µg/mL
same,MFC,Mucor [25],2 µg/mL
same,MFC,Cunninghamella [26],2 µg/mL
same,MFC,Lomentospora prolificans,> 8 µg/mL
same,MFC,Scedosporium apiospermum [27],1 µg/mL
same,MFC,Talaromyces marneffei [28],0.25 µg/mL
same,MFC,Penicillium sp. [29],0.5 µg/mL
same,MFC,Fusarium solani [30],> 8 µg/mL
same,MFC,Fusarium oxysporum [31],0.25 µg/mL
same,MFC,Sporothrix schenckii [32],0.5 µg/mL
same,MFC,Curvularia lunata [33],0.5 µg/mL
same,MFC,Curvularia australiensis [34],0.125 µg/mL
same,MFC,[35],0.125 µg/mL
same,MIC,Candida albicans [36],0.14 µg/mL
same,MIC,Nakaseomyces glabratus [37],1.58 µg/mL
same,MIC,Candida parapsilosis [38],0.05 µg/mL
same,MIC,Pichia kudriavzevii [39],0.68 µg/mL
same,MIC,Clavispora lusitaniae [40],0.06 µg/mL
same,MIC,Candida tropicalis [41],0.12 µg/mL
same,MIC,[42],0.45 µg/mL
same,MIC,Saccharomyces cerevisiae [43],0.66 µg/mL
same,MIC,[44],0.14 µg/mL
same,MIC,Cryptococcus gattii [45],0.06 µg/mL
same,MIC,Trichosporon inkin [46],0.28 µg/mL
same,MIC,Trichosporon asahii [47],6 µg/mL
same,MIC,Geotrichum candidum [48],0.37 µg/mL
same,MIC,Aspergillus fumigatus [49],0.37 µg/mL
same,MIC,Aspergillus terreus [50],0.19 µg/mL
same,MIC,Aspergillus flavus [51],0.21 µg/mL
same,MIC,Aspergillus niger [52],0.26 µg/mL
same,MIC,Rhizomucor [53],2.23 µg/mL
same,MIC,Lichtheimia corymbifera [54],0.29 µg/mL
same,MIC,Absidia [55],0.33 µg/mL
same,MIC,[56],5.33 µg/mL
same,MIC,Rhizopus arrhizus [57],1.89 µg/mL
same,MIC,Rhizopus [58],0.78 µg/mL
same,MIC,Mucor hiemalis [59],1.33 µg/mL
same,MIC,Mucor [60],0.72 µg/mL
same,MIC,Cunninghamella [61],2 µg/mL
same,MIC,Scedosporium apiospermum [62],1 µg/mL
same,MIC,Talaromyces marneffei [63],0.06 µg/mL
same,MIC,Penicillium sp. [64],0.05 µg/mL
same,MIC,Fusarium solani [65],1 µg/mL
same,MIC,Fusarium oxysporum [66],0.12 µg/mL
same,MIC,Sporothrix schenckii [67],0.25 µg/mL
same,MIC,Curvularia lunata [68],0.25 µg/mL
same,MIC,Curvularia australiensis [69],0.12 µg/mL
same,MIC,[70],0.06 µg/mL
